ChEMBL document CHEMBL1148955, “Chemical constituents from the Colombian medicinal plant Maytenus laevis” (2004)
Active and inactive are the calls of the source. The rule behind the calls is not given here.

How the values were obtained:
PBMC [1] = test: Induction of TNFalpha production in human PBMC at 1 ug/ml after 48 hrs by ELISA; assay type: functional
Outline: (§1)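 PBMCs were isolated from heparinized venous blood by Ficoll-Hypaque density gradient centrifugation. Cells were cultured at 1 × 10^6/mL in RPMI 1640 with 10% fetal calf serum, with or without compound at 1 or 10 µg/mL, for 48 h at 37 °C. Cytokines in the culture supernatants were measured by commercial ELISA kits.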

PBMC [2] = test: Induction of IL4 production in human PBMC at 10 ug/ml after 48 hrs by ELISA; assay type: functional, cell-based; outline: as §1
PBMC [3] = test: Induction of IFN-gamma production in human PBMC at 10 ug/ml after 48 hrs by ELISA; assay type: functional, cell-based; outline: as §1
PBMC [4] = test: Induction of IL12 production in human PBMC at 10 ug/ml after 48 hrs by ELISA; assay type: functional; outline: as §1
PBMC [5] = test: Induction of IL6 production in human PBMC at 1 ug/ml after 48 hrs by ELISA; assay type: functional; outline: as §1
PBMC [6] = test: Induction of IL4 production in human PBMC at 1 ug/ml after 48 hrs by ELISA; assay type: functional, cell-based; outline: as §1
PBMC [7] = test: Induction of IL6 production in human PBMC at 10 ug/ml after 48 hrs by ELISA; assay type: functional; outline: as §1
PBMC [8] = test: Induction of IL10 production in human PBMC at 1 ug/ml after 48 hrs by ELISA; assay type: functional, cell-based; outline: as §1
PBMC [9] = test: Induction of IFN-gamma production in human PBMC at 1 ug/ml after 48 hrs by ELISA; assay type: functional, cell-based; outline: as §1
PBMC [10] = test: Induction of TNFalpha production in human PBMC at 10 ug/ml after 48 hrs by ELISA; assay type: functional; outline: as §1
PBMC [11] = test: Induction of IL10 production in human PBMC at 10 ug/ml after 48 hrs by ELISA; assay type: functional, cell-based; outline: as §1
PBMC [12] = test: Induction of IL12 production in human PBMC at 1 ug/ml after 48 hrs by ELISA; assay type: functional; outline: as §1

Compound	Activity (PBMC [1])	Activity (PBMC [2])	Activity (PBMC [3])	Activity (PBMC [4])	Activity (PBMC [5])	Activity (PBMC [6])	Activity (PBMC [7])	Activity (PBMC [8])	Activity (PBMC [9])	Activity (PBMC [10])	Activity (PBMC [11])	Activity (PBMC [12])
CC1(C)[C@H](O)CC[C@]2(C)[C@H]3CC=C4[C@@H]5C[C@](C)(C(=O)O)C[C@H](O)[C@]5(C)CC[C@@]4(C)[C@]3(C)CC[C@@H]12 [TRIPTOCALLIC ACID D]	<7.8 pg/mL	inactive	inactive	<7.8 pg/mL	793.2 pg/mL	inactive	<7.8 pg/mL	inactive	inactive	<7.8 pg/mL	inactive	<7.8 pg/mL
CC1(C)[C@@H](O)CC[C@]2(C)[C@H]3CC=C4[C@H]5C[C@](C)(C(=O)O)C[C@@H](O)[C@]5(C)CC[C@@]4(C)[C@]3(C)CC[C@@H]12	<7.8 pg/mL	inactive	inactive	<7.8 pg/mL	57.5 pg/mL	inactive	297.6 pg/mL	inactive	inactive	<7.8 pg/mL	inactive	<7.8 pg/mL
COc1c(O)cc([C@H]2Oc3cc(O)cc(O)c3C(=O)[C@H]2O)cc1O	<7.8 pg/mL	inactive	inactive	<7.8 pg/mL	279.4 pg/mL	inactive	470.4 pg/mL	inactive	inactive	<7.8 pg/mL	inactive	<7.8 pg/mL
COc1c(O)cc([C@H]2Oc3c(c(O)cc(O)c3[C@H]3c4c(O)cc(O)cc4O[C@H](c4ccc(O)cc4)[C@@H]3O)C[C@H]2O)cc1O [OURATEAPROANTHOCYANIDIN A]	<7.8 pg/mL	inactive	inactive	<7.8 pg/mL	28.1 pg/mL	inactive	174.4 pg/mL	inactive	inactive	<7.8 pg/mL	inactive	<7.8 pg/mL
CC(=O)OC[C@]12[C@H](OC(=O)c3ccccc3)[C@H](OC(C)=O)[C@@H]3[C@@H](OC(C)=O)[C@@]14O[C@@]3(C)COC(=O)c1cccnc1C(C)C(C)C(=O)O[C@@H]([C@H](OC(C)=O)[C@@H]2OC(=O)c1ccccc1)[C@]4(C)O (stereo not given in full) [EBENIFOLINE E III]	<7.8 pg/mL	inactive	inactive	<7.8 pg/mL	<7.8 pg/mL	inactive	<7.8 pg/mL	inactive	inactive	<7.8 pg/mL	inactive	<7.8 pg/mL
C[C@@H]1O[C@@H](O[C@@H]2[C@@H](O)[C@H](OCCc3ccc(O)c(O)c3)O[C@H](COC(=O)/C=C/c3ccc(O)c(O)c3)[C@H]2O)[C@H](O)[C@H](O)[C@H]1O [ISOACTEOSIDE]	<7.8 pg/mL	inactive	inactive	<7.8 pg/mL	101.5 pg/mL	inactive	175.5 pg/mL	inactive	inactive	<7.8 pg/mL	inactive	<7.8 pg/mL
COc1c(O)cc([C@H]2Oc3cc(O)cc(O)c3C[C@H]2O)cc1O	<7.8 pg/mL	inactive	inactive	<7.8 pg/mL	<7.8 pg/mL	inactive	662.9 pg/mL	inactive	inactive	<7.8 pg/mL	inactive	<7.8 pg/mL
CC(C)c1cc2c(cc1O)[C@@]1(C)CCC[C@](C)(C(=O)O)[C@@H]1CC2 [LAMBERTIC ACID]	<7.8 pg/mL	inactive	inactive	<7.8 pg/mL	59.8 pg/mL	inactive	1454.4 pg/mL	inactive	inactive	<7.8 pg/mL	inactive	<7.8 pg/mL
C[C@@H]1[C@H]2C3=CC[C@@H]4[C@@]5(C)CC[C@@H](O)C(C)(C)[C@@H]5CC[C@@]4(C)[C@]3(C)CC[C@@]2(C)[C@@H](O)C[C@H]1C(=O)O [TRIPTOCALLIC ACID A]	<7.8 pg/mL	inactive	inactive	<7.8 pg/mL	705.7 pg/mL	inactive	10.6 pg/mL	inactive	inactive	<7.8 pg/mL	inactive	<7.8 pg/mL
CC1(C)[C@H](O)CC[C@]2(C)[C@H]3CC=C4[C@@H]5C[C@](C)(C(=O)O)C[C@@H](O)[C@]5(C)CC[C@@]4(C)[C@]3(C)CC[C@@H]12	<7.8 pg/mL	inactive	inactive	<7.8 pg/mL	32.2 pg/mL	inactive	16.2 pg/mL	inactive	inactive	<7.8 pg/mL	inactive	<7.8 pg/mL
CC1(C)[C@@H](O)CC[C@]2(C)[C@H]3CC=C4[C@@H]5C[C@](C)(C(=O)O)C[C@H](O)[C@]5(C)CC[C@@]4(C)[C@]3(C)CC[C@@H]12 [MAYTENFOLIC ACID]	<7.8 pg/mL			<7.8 pg/mL	380 pg/mL		76.1 pg/mL			<7.8 pg/mL		<7.8 pg/mL
CC1(C)[C@H](O)CC[C@]2(C)[C@H]3CC=C4[C@@H]5C[C@@]6(C)C[C@H](OC6=O)[C@]5(C)CC[C@@]4(C)[C@]3(C)CC[C@@H]12 [ABRUSLACTONE A]	<7.8 pg/mL	inactive	inactive	28.3 pg/mL	22.5 pg/mL	inactive	777.2 pg/mL	inactive	inactive	22.7 pg/mL	inactive	<7.8 pg/mL
COc1ccc(C(=O)O[C@@H]2C[C@](C)(O)[C@H]3[C@H](O[C@@H]4O[C@H](CO)[C@@H](O)[C@H](O)[C@H]4O)OC=C[C@H]32)cc1OC	12.6 pg/mL	inactive	inactive	<7.8 pg/mL	849.5 pg/mL	inactive	38.1 pg/mL	inactive	inactive	<7.8 pg/mL	inactive	27.2 pg/mL
